Legend:
Urotensin-2 receptor [1] = biological target: T1, Urotensin-2 receptor (Rattus norvegicus, UniProt P49684); assay: Modulation of urotensin-2 receptor in Sprague-Dawley rat thoracic aortic ring assessed as human urotensin-2 EC50 for induction of aortic ring contraction at 10 uM preincubated for 15 mins followed by human urotensin-2 addition (Rvb = 1.9 nM)
T1 sequence (P49684 whole entry): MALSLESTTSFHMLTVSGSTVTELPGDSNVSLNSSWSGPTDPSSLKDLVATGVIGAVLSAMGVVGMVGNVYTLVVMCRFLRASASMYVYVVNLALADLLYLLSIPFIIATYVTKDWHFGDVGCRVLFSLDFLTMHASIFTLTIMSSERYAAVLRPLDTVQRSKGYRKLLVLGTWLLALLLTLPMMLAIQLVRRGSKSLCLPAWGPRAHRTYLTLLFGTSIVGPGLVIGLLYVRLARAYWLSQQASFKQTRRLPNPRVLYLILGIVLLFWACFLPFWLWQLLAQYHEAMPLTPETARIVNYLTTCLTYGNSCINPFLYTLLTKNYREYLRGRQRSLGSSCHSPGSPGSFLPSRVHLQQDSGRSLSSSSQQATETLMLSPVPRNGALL
In short: (§1)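 Thoracic aortic rings from adult male Sprague-Dawley rats (250–300 g, killed by CO2). Rings were exposed to test compound for 15 min, then cumulative hUII concentration-response curves were run (10-10–3.10-6 M). Contraction is expressed as % of the 40 mM KCl response, with KCl given at the start and end. EC50/pEC50/Emax come from a variable-slope sigmoidal fit. At least triplicate.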

Urotensin-2 receptor [2] = biological target: T1, Urotensin-2 receptor; assay: Modulation of urotensin-2 receptor in Sprague-Dawley rat thoracic aortic ring assessed as urotensin-2 related peptide EC50 for induction of aortic ring contraction at 10 uM preincubated for 15 mins followed by urotensin-2 related peptide addition (Rvb = 13 nM)
Urotensin-2 receptor [3] = biological target: T1, Urotensin-2 receptor; assay: Modulation of urotensin-2 receptor in Sprague-Dawley rat thoracic aortic ring assessed as urotensin-2 related peptide pEC50 for induction of aortic ring contraction at 10 uM preincubated for 15 mins followed by urotensin-2 related peptide addition (Rvb = 7.89 +/- 0.08 no unit)
Urotensin-2 receptor [4] = biological target: T1, Urotensin-2 receptor; assay: Modulation of urotensin-2 receptor in Sprague-Dawley rat thoracic aortic ring assessed as human urotensin-2 pEC50 for induction of aortic ring contraction at 10 uM preincubated for 15 mins followed by human urotensin-2 addition (Rvb = 8.71 +/- 0.08 no unit); in short: as §1
[5] = Modulation of urotensin-2 receptor in Sprague-Dawley rat thoracic aortic ring assessed as urotensin-2 related peptide pEC50 for induction of aortic ring contraction at 15 uM preincubated for 15 mins followed by urotensin-2 related peptide addition (Rvb = 7.89 +/- 0.08 no unit)
[6] = Modulation of urotensin-2 receptor in Sprague-Dawley rat thoracic aortic ring assessed as urotensin-2 related peptide EC50 for induction of aortic ring contraction at 15 uM preincubated for 15 mins followed by urotensin-2 related peptide addition (Rvb = 13 nM)
[7] = Modulation of urotensin-2 receptor in Sprague-Dawley rat thoracic aortic ring assessed as human urotensin-2 EC50 for induction of aortic ring contraction at 15 uM preincubated for 15 mins followed by human urotensin-2 addition (Rvb = 1.9 nM)
[8] = Modulation of urotensin-2 receptor in Sprague-Dawley rat thoracic aortic ring assessed as human urotensin-2 pEC50 for induction of aortic ring contraction at 15 uM preincubated for 15 mins followed by human urotensin-2 addition (Rvb = 8.71 +/- 0.08 no unit)
[9] = Modulation of urotensin-2 receptor in Sprague-Dawley rat thoracic aortic ring assessed as urotensin-2 related peptide pEC50 for induction of aortic ring contraction at 8 uM preincubated for 15 mins followed by urotensin-2 related peptide addition (Rvb = 7.89 +/- 0.08 no unit)
[10] = Modulation of urotensin-2 receptor in Sprague-Dawley rat thoracic aortic ring assessed as human urotensin-2 EC50 for induction of aortic ring contraction at 8 uM preincubated for 15 mins followed by human urotensin-2 addition (Rvb = 1.9 nM)
[11] = Modulation of urotensin-2 receptor in Sprague-Dawley rat thoracic aortic ring assessed as human urotensin-2 pEC50 for induction of aortic ring contraction at 8 uM preincubated for 15 mins followed by human urotensin-2 addition (Rvb = 8.71 +/- 0.08 no unit)
[12] = Modulation of urotensin-2 receptor in Sprague-Dawley rat thoracic aortic ring assessed as urotensin-2 related peptide EC50 for induction of aortic ring contraction at 8 uM preincubated for 15 mins followed by urotensin-2 related peptide addition (Rvb = 13 nM)
Urotensin-2 receptor [13] = biological target: T1, Urotensin-2 receptor; assay: Modulation of urotensin-2 receptor in Sprague-Dawley rat thoracic aortic ring assessed as human urotensin-2 pEC50 for induction of aortic ring contraction at 11 uM preincubated for 15 mins followed by human urotensin-2 addition (Rvb = 8.71 +/- 0.08 no unit)
Urotensin-2 receptor [14] = biological target: T1, Urotensin-2 receptor; assay: Modulation of urotensin-2 receptor in Sprague-Dawley rat thoracic aortic ring assessed as urotensin-2 related peptide EC50 for induction of aortic ring contraction at 11 uM preincubated for 15 mins followed by urotensin-2 related peptide addition (Rvb = 13 nM)
Urotensin-2 receptor [15] = biological target: T1, Urotensin-2 receptor; assay: Modulation of urotensin-2 receptor in Sprague-Dawley rat thoracic aortic ring assessed as urotensin-2 related peptide pEC50 for induction of aortic ring contraction at 11 uM preincubated for 15 mins followed by urotensin-2 related peptide addition (Rvb = 7.89 +/- 0.08 no unit)
Urotensin-2 receptor [16] = biological target: T1, Urotensin-2 receptor; assay: Modulation of urotensin-2 receptor in Sprague-Dawley rat thoracic aortic ring assessed as human urotensin-2 EC50 for induction of aortic ring contraction at 11 uM preincubated for 15 mins followed by human urotensin-2 addition (Rvb = 1.9 nM)
Urotensin-2 receptor [17] = biological target: T1, Urotensin-2 receptor; assay: Modulation of urotensin-2 receptor in Sprague-Dawley rat thoracic aortic ring assessed as urotensin-2 related peptide pEC50 for induction of aortic ring contraction at 14 uM preincubated for 15 mins followed by urotensin-2 related peptide addition (Rvb = 7.89 +/- 0.08 no unit)
Urotensin-2 receptor [18] = biological target: T1, Urotensin-2 receptor; assay: Modulation of urotensin-2 receptor in Sprague-Dawley rat thoracic aortic ring assessed as human urotensin-2 pEC50 for induction of aortic ring contraction at 14 uM preincubated for 15 mins followed by human urotensin-2 addition (Rvb = 8.71 +/- 0.08 no unit)
Urotensin-2 receptor [19] = biological target: T1, Urotensin-2 receptor; assay: Modulation of urotensin-2 receptor in Sprague-Dawley rat thoracic aortic ring assessed as human urotensin-2 EC50 for induction of aortic ring contraction at 14 uM preincubated for 15 mins followed by human urotensin-2 addition (Rvb = 1.9 nM)
Urotensin-2 receptor [20] = biological target: T1, Urotensin-2 receptor; assay: Modulation of urotensin-2 receptor in Sprague-Dawley rat thoracic aortic ring assessed as urotensin-2 related peptide EC50 for induction of aortic ring contraction at 14 uM preincubated for 15 mins followed by urotensin-2 related peptide addition (Rvb = 13 nM)
Urotensin-2 receptor [21] = biological target: T1, Urotensin-2 receptor; assay: Modulation of urotensin-2 receptor in Sprague-Dawley rat thoracic aortic ring assessed as human urotensin-2 EC50 for induction of aortic ring contraction at 4 uM preincubated for 15 mins followed by human urotensin-2 addition (Rvb = 1.9 nM)
Urotensin-2 receptor [22] = biological target: T1, Urotensin-2 receptor; assay: Modulation of urotensin-2 receptor in Sprague-Dawley rat thoracic aortic ring assessed as human urotensin-2 pEC50 for induction of aortic ring contraction at 1 uM preincubated for 15 mins followed by human urotensin-2 addition (Rvb = 8.71 +/- 0.08 no unit)
Urotensin-2 receptor [23] = biological target: T1, Urotensin-2 receptor; assay: Modulation of urotensin-2 receptor in Sprague-Dawley rat thoracic aortic ring assessed as human urotensin-2 EC50 for induction of aortic ring contraction at 1 uM preincubated for 15 mins followed by human urotensin-2 addition (Rvb = 1.9 nM)
Urotensin-2 receptor [24] = biological target: T1, Urotensin-2 receptor; assay: Modulation of urotensin-2 receptor in Sprague-Dawley rat thoracic aortic ring assessed as human urotensin-2 pEC50 for induction of aortic ring contraction at 4 uM preincubated for 15 mins followed by human urotensin-2 addition (Rvb = 8.71 +/- 0.08 no unit)

SMILES	EC50 (Urotensin-2 receptor [1]) [nM]	EC50 (Urotensin-2 receptor [2]) [nM]	EC50 (Urotensin-2 receptor [3]) [nM]	EC50 (Urotensin-2 receptor [4]) [nM]	other results
NCCC[C@@H]1N[C@H](c2cccc3ccccc23)c2[nH]c(C(=O)O)cc2N(CCc2ccc(O)cc2)C1=O	5.7	4.5	4.6	5.6	
NCCCC[C@@H]1N[C@@H](c2ccc3ccccc3c2)c2[nH]c(C(=O)O)cc2N(CCc2ccc(O)cc2)C1=O	1.5	8.7	8.7	1.5	
NCCCC[C@@H]1N[C@H](c2ccc3ccccc3c2)c2[nH]c(C(=O)O)cc2N(CCc2ccc(O)cc2)C1=O	5	8.2	8.3	4.9	
NCCCC[C@@H]1N=C(c2ccc(-c3ccccc3)cc2)c2[nH]c(C(=O)O)cc2N(CCc2ccc(O)cc2)C1=O					EC50 [5]: 12 nM; EC50 [6]: 12 nM; EC50 [7]: 6.6 nM; EC50 [8]: 6.5 nM
NCCCC[C@@H]1N=C(c2cccc3ccccc23)c2[nH]c(C(=O)O)cc2N(CCc2ccc(O)cc2)C1=O					EC50 [9]: 5.4 nM; EC50 [10]: 7.8 nM; EC50 [11]: 7.8 nM; EC50 [12]: 5.3 nM
NCCC[C@@H]1N[C@H](c2ccc(-c3ccccc3)cc2)c2[nH]c(C(=O)O)cc2N(CCc2ccc(O)cc2)C1=O					EC50 (Urotensin-2 receptor [13]): 4.3 nM; EC50 (Urotensin-2 receptor [14]): 8.1 nM; EC50 (Urotensin-2 receptor [15]): 8.1 nM; EC50 (Urotensin-2 receptor [16]): 4.3 nM
NCCCC[C@@H]1N[C@@H](c2ccc(-c3ccccc3)cc2)c2[nH]c(C(=O)O)cc2N(CCc2ccc(O)cc2)C1=O					EC50 (Urotensin-2 receptor [17]): 10 nM; EC50 (Urotensin-2 receptor [18]): 8.7 nM; EC50 (Urotensin-2 receptor [19]): 8.8 nM; EC50 (Urotensin-2 receptor [20]): 10 nM
NCCCC[C@@H]1N[C@H](c2ccc(-c3ccccc3)cc2)c2[nH]c(C(=O)O)cc2N(CCc2ccc(O)cc2)C1=O					EC50 (Urotensin-2 receptor [21]): 3.5 nM; EC50 (Urotensin-2 receptor [22]): 4.5 nM; EC50 (Urotensin-2 receptor [23]): 4.5 nM; EC50 (Urotensin-2 receptor [17]): 19 nM; EC50 (Urotensin-2 receptor [24]): 3.5 nM; EC50 (Urotensin-2 receptor [20]): 19 nM
NCCC[C@@H]1N[C@@H](c2cccc3ccccc23)c2[nH]c(C(=O)O)cc2N(CCc2ccc(O)cc2)C1=O	4.8	3.7	3.6	4.8	
NCCCC[C@@H]1N=C(c2ccc3ccccc3c2)c2[nH]c(C(=O)O)cc2N(CCc2ccc(O)cc2)C1=O	4	21	21	4.7	
NCCC[C@@H]1N=C(c2ccc3ccccc3c2)c2[nH]c(C(=O)O)cc2N(CCc2ccc(O)cc2)C1=O	9.5	6.8	6.8	9.3	
NCCC[C@@H]1N=C(c2cccc3ccccc23)c2[nH]c(C(=O)O)cc2N(CCc2ccc(O)cc2)C1=O	2.7	12	12	2.6	
NCCC[C@@H]1N=C(c2ccc(-c3ccccc3)cc2)c2[nH]c(C(=O)O)cc2N(CCc2ccc(O)cc2)C1=O	12	23	23	12	
